Experimental data as given in ChEMBL document CHEMBL1136151, “Suzuki cross-coupling approaches to the synthesis of bioactive 3-substituted and 5-substituted-4-methoxy-6-methyl-2-pyrones” (Bioorg Med Chem Lett, 2003).

Assays:
Format in all cases: functional
Botrytis cinerea [1] = assay: Percent growth of Botrytis cinerea after 72 hours of incubation; parameters: concentration or dose not given beside the values
In short: (§1)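 Fungal plate assay: pyrone dissolved in absolute EtOH at 10mg/mL and pipetted 2 cm offset from the centre of the plate containing the organism. EtOH alone served as control. Growth is recorded as percentage of the organism after 72 h and after 7 days of incubation.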

Saccharomyces cerevisiae = assay: Antimicrobial activity against Saccharomyces cerevisiae was determined after 48 hours of incubation
In short: (§2)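 Disk diffusion on yeast plates: cellulose disks carrying test compound, with an EtOH control. Incubation 48 h. The inhibition zone radius is recorded in mm.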

Staphylococcus aureus = assay: Antimicrobial activity against Staphylococcus aureus was determined after 96 hours of incubation
In short: (§3)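 Disk diffusion: cellulose disks loaded with test compound and placed on bacterial plates, with an EtOH control disk. Incubation 96 h. Read-out is the radius (mm) of the inhibition zone.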

Candida albicans = assay: Antimicrobial activity against Candida albicans was determined after 48 hours of incubation; in short: as §2
Globisporangium ultimum [2] = assay: Percent growth of Pythium ultimum after 72 hours of incubation; parameters: concentration or dose not given beside the values; in short: as §1
Escherichia coli = assay: Antimicrobial activity against Escherichia coli was determined after 96 hours of incubation; in short: as §3
Thanatephorus cucumeris [3] = assay: Percent growth of Rhizoctonia solani after 72 hours of incubation; parameters: concentration or dose not given beside the values; in short: as §1
Aspergillus niger [4] = assay: Percent growth of Aspergillus niger after 72 hours of incubation; parameters: concentration or dose not given beside the values; in short: as §1
Fusarium oxysporum [5] = assay: Percent growth of Fusarium oxysporum after 7 days of incubation; parameters: concentration or dose not given beside the values; in short: as §1
Aspergillus niger [6] = assay: Percent growth of Aspergillus niger after 7 days of incubation; parameters: concentration or dose not given beside the values; in short: as §1
Thanatephorus cucumeris [7] = assay: Percent growth of Rhizoctonia solani after 7 days of incubation; parameters: concentration or dose not given beside the values; in short: as §1
Globisporangium ultimum [8] = assay: Percent growth of Pythium ultimum after 7 days of incubation; parameters: concentration or dose not given beside the values; in short: as §1
Botrytis cinerea [9] = assay: Percent growth of Botrytis cinerea after 7 days of incubation; parameters: concentration or dose not given beside the values; in short: as §1
[10] = tested on: Schizosaccharomyces pombe; assay: Antimicrobial activity against Schizosaccharomyces pombe was determined after 48 hours of incubation; in short: as §2
Bacillus subtilis = assay: Antimicrobial activity against Bacillus subtilis was determined after 96 hours of incubation; in short: as §3
Fusarium oxysporum [11] = assay: Percent growth of Fusarium oxysporum after 72 hours of incubation; parameters: concentration or dose not given beside the values; in short: as §1
[12] = tested on: Globisporangium mamillatum; assay: Percent growth of Pythium mammillatum after 72 hours of incubation; parameters: concentration or dose not given beside the values; in short: as §1
[13] = tested on: Globisporangium mamillatum; assay: Percent growth of Pythium mammillatum after 7 days of incubation; parameters: concentration or dose not given beside the values; in short: as §1

Structure (SMILES) | Growth (Botrytis cinerea [1]) | Activity (Saccharomyces cerevisiae) | Activity (Staphylococcus aureus) | Activity (Candida albicans) | Growth (Globisporangium ultimum [2]) | Activity (Escherichia coli) | Growth (Thanatephorus cucumeris [3]) | Growth (Aspergillus niger [4]) | Growth (Fusarium oxysporum [5]) | Growth (Aspergillus niger [6]) | Growth (Thanatephorus cucumeris [7]) | Growth (Globisporangium ultimum [8]) | Growth (Botrytis cinerea [9]) | Activity [10] | Activity (Bacillus subtilis) | Growth (Fusarium oxysporum [11]) | Growth [12] | Growth [13]
COc1cc(C)oc(=O)c1-c1ccc(C)cc1 | 58% | 0 mm | 0 mm | 0 mm | 100% | 20 mm | 55% | >95% | 60% | 100% | 100% | 100% | 100% | 0 mm | 16 mm | 11% |  | 
COc1cc(C)oc(=O)c1-c1ccc(C=O)cc1 | 65% | 0 mm | 0 mm | 0 mm | 100% | 6 mm | 79% | 83% | 60% | >95% | 100% | 100% | 100% | 0 mm | 6 mm | 11% |  | 
CCCCC/C=C/c1c(OC)cc(C)oc1=O | 53% | 0 mm | 0 mm | 0 mm | 61% | 0 mm | 47% | 90% | 56% | 95% | 100% | 75% | 100% | 0 mm | 20 mm | 11% | 42% | 100%
CCC/C=C/c1cc(C)oc(=O)c1 | 47% | 0 mm | 20 mm | 16 mm | 100% | 19 mm | 49% | >95% | 45% | 100% | 100% | 100% | 100% | 28 mm | 16 mm | 5% |  | 
COc1ccc(-c2c(OC)cc(C)oc2=O)cc1 | 62% | 0 mm | 0 mm | 0 mm | 100% | 0 mm | 81% | 70% | 60% | 82% | 100% | 100% | 100% | 0 mm | 0 mm | 7% |  | 
COc1cc(=O)oc(C)c1-c1ccccc1 | 47% | 0 mm | 0 mm | 0 mm |  | 6 mm | 67% | 71% | 51% | >90% | 100% |  | 100% | 0 mm | 6 mm | 12% |  | 
CCCCC/C=C/c1c(OC)cc(=O)oc1C | 12% | 12 mm | 16 mm | 12 mm | 100% | 20 mm | 33% | 82% | 24% | 95% | 100% | 100% | 100% | 26 mm | 19 mm | 7% | 24% | 94%
COc1cc(C)oc(=O)c1-c1ccc(Cl)cc1 | 58% | 30 mm | 0 mm | 0 mm | 100% | 18 mm | 51% | >95% | 60% | 95% | 100% | 100% | 100% | 0 mm | 17 mm | 8% |  | 
Cc1cc(/C=C/c2ccccc2)cc(=O)o1 | 59% | 0 mm | 0 mm | 0 mm | 100% | 17 mm | 47% | 100% |  | 100% | 100% | 100% | 100% | 18 mm | 18 mm |  |  | 
CCCC/C=C/c1c(OC)cc(=O)oc1C | 33% | 15 mm | 15 mm | 18 mm | 100% | 18 mm | 41% | 68% | 35% | >95% | 93.4% | 100% | 100% | 31 mm | 17 mm | 7% | 34% | 92%
COc1cc(=O)oc(C)c1/C=C/c1ccccc1 | 47% | 0 mm | 0 mm | 0 mm |  | 6 mm | 67% | 71% | 51% | 90% | 100% |  | 100% | 0 mm | 6 mm | 12% |  | 
COc1ccc(-c2c(OC)cc(=O)oc2C)cc1 | 53% | 0 mm | 13 mm | 11 mm |  | 5 mm | 69% | 85% | 61% | 90% | 100% |  | 100% | 18 mm | 14 mm | 11% |  | 
COc1cc(C)oc(=O)c1-c1cccc([N+](=O)[O-])c1 |  | 0 mm | 0 mm | 0 mm | 100% | 0 mm |  | 100% | 60% | 100% | 100% | 100% | 100% | 0 mm | 6 mm | 12% |  | 
CCCCCC/C=C/c1cc(C)oc(=O)c1 | 42% | 0 mm | 18 mm | 20 mm | 100% | 20 mm | 44% | 89% | 30% | 94% | 100% | 100% | 100% | 29 mm | 18 mm | 5% |  | 
COc1cc(C)oc(=O)c1-c1ccccc1 | 63% | 0 mm | 0 mm | 0 mm | 100% | 0 mm | 75% | >95% | 60% | 100% | 100% | 100% | 100% | 0 mm | 6 mm | 7.4% |  | 
CCC/C=C/c1c(OC)cc(C)oc1=O | 56% | 0 mm | 0 mm | 0 mm | 67% | 21 mm | 44% | 93% | 48% | >95% | 100% | 80% | 100% | 13 mm | 18 mm | 8% | 43% | 100%
CCCC/C=C/c1c(OC)cc(C)oc1=O | 51% | 0 mm | 21 mm | 0 mm | 37% | 20 mm | 43% | 77% | 48% | 91% | 100% | 57% | 100% | 0 mm | 19 mm | 8% | 35% | 100%
COc1cc(C)oc(=O)c1/C=C/c1ccccc1 | 58% | 0 mm | 0 mm | 0 mm | 100% | 0 mm | 92% | >95% | 60% | 100% | 100% | 100% | 100% | 0 mm | 0 mm | 11% |  | 
